Legend:
CDK2 = CDK2 (Homo sapiens, UniProt P24941); experiment: ADP-Glo Kinase Assay, cell-free detection of CDK2 activity; format: biochemical
HCT116 = experiment: MTT anti-tumour cell proliferation in vitro, HCT116; format: cell-based; details: Homo sapiens, HCT-116, 36 h, read-out: Cells IC50 (μM) HCT116
In short: (§1)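 Cells grown in RPMI1640 with 10% foetal bovine serum at 37 °C, 5% CO2. Seeded at 5000/well in triplicate and allowed 6 h to adhere. Treated with a concentration series of test compound for 36 h. Reference CDK inhibitor at the same concentrations served as positive control, and DMSO as negative control. Stained with 5% MTT; absorbance read at 570 nm.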

A549 = experiment: MTT anti-tumour cell proliferation in vitro, A549; format: cell-based; details: Homo sapiens, A549, 36 h, read-out: Cells IC50 (μM) A549
In short: as §1

- IC50 (CDK2): 0.0527 ± 0.0031 µM
- IC50 (HCT116): 1.1 ± 0.3 µM
- IC50 (A549): 3.7 ± 0.4 µM
SMILES: CNC(=O)c1nn(C)c2c1C(C)(C)Cc1cnc(Nc3ccc(N4CCN(C)CC4)cc3)nc1-2 [Milciclib]

From PMC6882486 (Journal of Enzyme Inhibition and Medicinal Chemistry, 2019)
